Tests used:
[1] = target: T1, Chromodomain Y-like protein (Homo sapiens, UniProt Q9Y232); experiment: Binding affinity to recombinant human N-terminal GST-tagged CDYL (1 to 60 residues) expressed in Escherichia coli […] by SPR analysis
T1 sequence (Q9Y232 whole entry): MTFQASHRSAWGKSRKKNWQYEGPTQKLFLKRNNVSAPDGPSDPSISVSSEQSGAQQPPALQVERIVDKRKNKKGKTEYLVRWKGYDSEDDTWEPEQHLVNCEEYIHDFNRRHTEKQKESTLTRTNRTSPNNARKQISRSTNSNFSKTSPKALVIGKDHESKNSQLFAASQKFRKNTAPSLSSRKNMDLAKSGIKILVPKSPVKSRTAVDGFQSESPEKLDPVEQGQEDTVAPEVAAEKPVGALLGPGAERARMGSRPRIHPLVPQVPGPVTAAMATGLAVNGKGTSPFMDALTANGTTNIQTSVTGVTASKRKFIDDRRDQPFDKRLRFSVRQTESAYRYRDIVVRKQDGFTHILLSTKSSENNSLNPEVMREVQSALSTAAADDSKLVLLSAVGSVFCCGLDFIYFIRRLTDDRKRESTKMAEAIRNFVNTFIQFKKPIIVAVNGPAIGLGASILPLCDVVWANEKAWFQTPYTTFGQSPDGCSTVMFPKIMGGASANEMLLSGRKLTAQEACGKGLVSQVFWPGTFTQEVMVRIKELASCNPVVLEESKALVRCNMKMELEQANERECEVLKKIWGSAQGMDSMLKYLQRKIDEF
How it was run: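 GST-tagged chromodomain expressed in E. coli BL21 with 0.2 mM IPTG at 28 °C for 6 h. Purified on GSTrap, tag removed with PreScission protease. Amine-coupled to CM5 chip at pH 4.0–4.5 (5000–10000 RU). Compound run as a 1.5- or 2-fold series from 100 µM in PBSP with 5% DMSO, 25 °C, 30 µL/min, 60 s association and 60 s dissociation.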

[2] = target: T2, Chromobox protein homolog 7 (Homo sapiens, UniProt O95931); experiment: Binding affinity to recombinant human N-terminal GST-tagged CBX7 (1 to 62 residues) expressed in Escherichia coli […] by SPR analysis
T2 sequence (O95931 whole entry): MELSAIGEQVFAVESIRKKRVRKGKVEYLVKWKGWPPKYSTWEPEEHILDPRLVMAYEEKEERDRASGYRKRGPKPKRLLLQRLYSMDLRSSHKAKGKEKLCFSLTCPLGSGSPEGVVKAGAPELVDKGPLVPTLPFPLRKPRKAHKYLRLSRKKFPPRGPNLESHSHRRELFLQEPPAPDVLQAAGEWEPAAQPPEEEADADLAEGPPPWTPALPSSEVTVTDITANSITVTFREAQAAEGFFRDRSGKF
How it was run: (§1)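 Chromodomain expressed with N-terminal GST tag in E. coli BL21 (IPTG 0.2 mM at OD600 0.6–0.8, 28 C for 6 h), GSTrap purified, tag cleaved by PreScission protease, amine-coupled to CM5 chip at pH 4.0–4.5 (5000–10000 RU). […] Mean ± SD of at least two replicates, each in duplicate.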

[3] = target: T3, Testis-specific chromodomain protein Y 1 (Homo sapiens, UniProt Q9Y6F8); experiment: Binding affinity to recombinant human N-terminal GST-tagged CDY1 (1 to 65 residues) expressed in Escherichia coli […] by SPR analysis; how it was run: as §1
T3 sequence (Q9Y6F8 whole entry): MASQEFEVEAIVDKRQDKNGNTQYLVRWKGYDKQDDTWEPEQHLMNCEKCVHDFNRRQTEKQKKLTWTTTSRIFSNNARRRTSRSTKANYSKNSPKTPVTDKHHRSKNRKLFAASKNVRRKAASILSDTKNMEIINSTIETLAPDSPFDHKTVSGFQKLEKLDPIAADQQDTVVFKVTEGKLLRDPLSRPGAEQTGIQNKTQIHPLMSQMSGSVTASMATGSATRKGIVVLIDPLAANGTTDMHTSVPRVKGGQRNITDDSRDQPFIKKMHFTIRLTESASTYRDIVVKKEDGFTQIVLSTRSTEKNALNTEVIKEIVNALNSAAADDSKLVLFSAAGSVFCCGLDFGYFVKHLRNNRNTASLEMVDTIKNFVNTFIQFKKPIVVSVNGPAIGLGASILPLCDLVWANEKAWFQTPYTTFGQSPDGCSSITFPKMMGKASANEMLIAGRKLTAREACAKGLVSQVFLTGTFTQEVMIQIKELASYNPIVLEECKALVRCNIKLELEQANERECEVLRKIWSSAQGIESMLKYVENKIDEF

HEK-293T = experiment: Cytotoxicity against human HEK293T cells assessed as reduction in cell viability incubated for 24 hrs by CCK8 assay
SH-SY5Y = experiment: Cytotoxicity against human SH-SY5Y cells assessed as reduction in cell viability incubated for 24 hrs by CCK8 assay

| SMILES | Kd [1] [µM] | Kd [2] [µM] | Kd [3] [µM] | IC50 (HEK-293T) [µM] | IC50 (SH-SY5Y) [µM] |
| --- | --- | --- | --- | --- | --- |
| COCCCNC(=O)Cc1c(C)c2c(O)cc(C)cc2oc1=O | 26 |  |  |  |  |
| CCN(CC)C1CCN(C(=O)Cn2c(=O)oc3ccccc32)CC1 | 5.8 | 46.6 |  |  |  |
| CCCN1C(=O)C(O)(CC(=O)c2cc(Br)c(Br)o2)c2cc(Cl)ccc21 (configuration not stated) | 15.4 | 16 |  |  |  |
| N#Cc1ccc2oc(=O)n(CC(=O)c3c[nH]c4ccccc34)c2c1 | 96.7 | 46.9 | 4.6 |  |  |
| CCN(CC)CCOC(=O)CCc1cccc2ccccc12 | 60.8 |  |  |  |  |
| COc1cccc(C(=O)Cn2cnc3ccccc32)c1 | 10.1 |  | 4 |  |  |
| CN1C(=O)C(O)(CC(=O)c2ccc3ccccc3c2)c2ccccc21 (configuration not stated) | 19.4 | 5.1 | 28.9 |  |  |
| C[C@@H](CN1CCCC1)OC(=O)c1ccc(Cl)cc1Cl | 271 |  |  |  |  |
| COc1ccc(C(=O)Cn2c(=O)oc3ccccc32)cc1OC | 14.6 | 48.5 | 23.8 |  |  |
| N#Cc1ccc2oc(=O)n(CC(=O)c3ccc4ccccc4c3)c2c1 | 101 |  | 71.5 |  |  |
| COc1cccc(C(=O)CC2C(=O)Nc3ccc(Cl)cc32)c1 (racemic) | 1.2 |  | > 200 | 36.9 | 43.4 |
| O=C(Cn1c(=O)oc2ccc(Br)cc21)c1ccc2ccccc2c1 | 5.8 | 9.5 | 14.8 |  |  |
| CN(C)c1ccc(C(=O)Cn2c(=O)oc3ccccc32)cc1 | 11.9 | 36.5 |  |  |  |
| COc1cccc(C(=O)CN2C(=O)COc3ccccc32)c1 | 13 | 53 | 11.3 |  |  |
| O=C(Cn1c(=O)oc2ccc(F)cc21)c1ccc2ccccc2c1 | 20.1 | 40.2 | 210 |  |  |
| CCCC(=O)Nc1ccc(Cl)c(NC(=O)COc2ccccc2OC)c1 | 14.2 |  |  |  |  |
| COc1cccc(C(=O)Cn2c(=O)oc3ccc(OC)cc32)c1 | 7.7 | 17.2 | 15.6 |  |  |
| COc1cccc(C(=O)Cn2c(=O)oc3ccc(C#N)cc32)c1 |  | 19.6 | 42.1 |  |  |
| COc1cccc(NC(=O)Cn2c(=O)oc3ccccc32)c1 | 7.3 | 14.8 | 1 |  |  |
| COc1cccc(C(=O)Cn2c(=O)oc3ccccc32)c1 | 4.9 |  | 5.8 |  |  |
| CC(C)N1C(=O)C(O)(CC(=O)c2ccco2)c2ccccc21 (configuration not stated) | 13.1 | 41.1 | 61.6 |  |  |
| CN(C)c1ccc(C(=O)Cn2c(=O)oc3ccc(F)cc32)cc1 | 90.1 | 78.1 | 34.6 |  |  |
| O=C(Cn1c(=O)oc2ccccc21)Nc1ccc2ccccc2c1 | 18.9 | 19.6 | 20.4 |  |  |
| O=C(Cn1c(=O)sc2cc([N+](=O)[O-])ccc21)c1ccc2ccccc2c1 | 26.8 |  | 123 |  |  |
| COc1cccc(C(=O)/C=C2\C(=O)Nc3ccc(Cl)cc32)c1 | 15.4 |  | 10.3 | 16.6 | 21.5 |
| O=C(Cn1c(=O)oc2ccc(F)cc21)c1c[nH]c2ccccc12 | 5.1 | 9.8 | 23.7 |  |  |
| O=C(Cn1c(=O)oc2ccccc21)N1CCC(N2CCCCC2)CC1 | 11.8 | 13.5 | 51.1 |  |  |
| O=C(CN1C(=O)COc2ccccc21)c1ccc2ccccc2c1 | 52.5 | 26.5 | 39.6 |  |  |

| SMILES | Kd [1] [µM] | Kd [2] [µM] | Kd [3] [µM] | IC50 (HEK-293T) [µM] | IC50 (SH-SY5Y) [µM] |
| --- | --- | --- | --- | --- | --- |
| O=C(Cn1c(=O)oc2ccccc21)Nc1cccc2ccccc12 | 29 | > 200 | 0.8 |  |  |
| O=C(Cn1c(=O)sc2cc([N+](=O)[O-])ccc21)c1c[nH]c2ccccc12 | 71.7 | 8.8 | 14.4 |  |  |
| COc1cccc(C(=O)Cn2c(=O)oc3ccc(F)cc32)c1 | 6.2 | 3.4 |  |  |  |
| COc1ccccc1[C@@H]1NC(=O)c2c(sc3c2CCN(C)C3)N1 | 53.2 |  |  |  |  |
| CCCN1C(=O)C(O)(CC(=O)c2cccc3ccccc23)c2ccccc21 (configuration not stated) | 23 | 20.4 | 21.1 |  |  |
| CN(C)C1CCN(C(=O)Cn2c(=O)oc3ccccc32)CC1 | 9.5 |  | 33.6 |  |  |
| Nc1ccc2c(c1)sc(=O)n2CC(=O)c1c[nH]c2ccccc12 | 3.5 | 6.5 | 51.1 |  |  |
| CCN(CC)C1CCN(C(=O)Cn2c(=O)oc3ccc(F)cc32)CC1 | 2.8 | 2.8 | 4.5 |  |  |
| C=CCN1C(=O)C(O)(CC(=O)c2ccc3ccccc3c2)c2ccccc21 (configuration not stated) | 31.7 |  | 24.5 |  |  |
| CN1CCc2c(sc3c2C(=O)N[C@@H](/C=C\c2ccccc2)N3)C1 | 55.6 |  |  |  |  |
| CCCCN1C(=O)C(O)(CC(=O)c2cccc(OC)c2)c2ccccc21 (configuration not stated) | 100 | 8.8 | 17.2 |  |  |
| COc1ccc2oc(=O)n(CC(=O)c3ccc(OC)c(OC)c3)c2c1 | 5.5 | 3.9 | 11.3 |  |  |
| Nc1ccc2c(c1)sc(=O)n2CC(=O)c1ccc2ccccc2c1 | 4.9 | > 200 |  |  |  |
| COc1ccc2oc(=O)n(CC(=O)c3c[nH]c4ccccc34)c2c1 | 7.2 | 20.3 | 36.4 |  |  |
| O=C(Cn1c(=O)oc2ccc([N+](=O)[O-])cc21)N1CCC(N2CCCC2)CC1 | 16.8 |  | 55.8 |  |  |
| O=C(CN1C(=O)COc2ccccc21)c1c[nH]c2ccccc12 | 59.8 | 37.1 | 109 |  |  |
| CN1C(=O)C(O)(CC(=O)c2cccc3ccccc23)c2ccccc21 (configuration not stated) | 128 | 2.4 | 24.7 |  |  |
| O=C(Cn1c(=O)oc2cc(Br)ccc21)c1ccc2ccccc2c1 | 29 | 29.7 | 1.7 |  |  |
| CC(C)N1C(=O)[C@@](O)(CC(=O)c2cccc3ccccc23)c2ccccc21 | 55.3 |  |  |  |  |
| O=C(Cn1c(=O)oc2ccccc21)N1CCC(N2CCOCC2)CC1 | 25.9 | 5.6 | 21 |  |  |
| O=C(Cn1c(=O)oc2ccccc21)c1c[nH]c2ccccc12 | 1.9 | 9.3 | 21 |  |  |
| COc1ccc(C(=O)Cn2c(=O)oc3ccc(F)cc32)cc1OC | 20.5 | 28.8 | 4.4 |  |  |
| COc1cccc(C(=O)Cn2c(=O)[nH]c3ccc(Cl)cc32)c1 | 14.8 | 28.9 | 70.4 | > 200 | > 200 |
| O=C(Cn1c(=O)oc2ccccc21)c1cccc2ccccc12 | 3 | 29.9 | 6.5 |  |  |
| COc1ccc2oc(=O)n(CC(=O)c3ccc(N(C)C)cc3)c2c1 | 15.5 | 6.1 | 2.7 |  |  |
| COc1ccc2oc(=O)n(CC(=O)c3ccc4ccccc4c3)c2c1 | 1.5 | 59.5 | 1.5 |  |  |
| CCCN1C(=O)C(O)(CC(=O)c2ccc3c(c2)CCCC3)c2ccccc21 (configuration not stated) | 50.5 | 7.2 | 89.5 |  |  |

— ChEMBL document CHEMBL4359913, “Identification and characterization of benzo[d]oxazol-2(3H)-one derivatives as the first potent and selective small-molecule inhibitors of chromodomain protein CDYL” (Eur J Med Chem, 2019)
